Test results taken from publication PMC3701436 (Journal of medicinal chemistry, 2012).

What was measured:
[1] = tested on: bacterial reverse mutation; experiment: Non-GLP in vitro bacterial reverse mutation; format: cell-based
hERG channels = hERG channels (Homo sapiens, UniProt Q12809); experiment: hERG channel block; format: biochemical; conditions: at a concentration of 10 μM or below
MeV RdRp = MeV RdRp (Measles virus, UniProt P12576); experiment: Plasmid-based mini-replicon luciferase assay of RdRp activity in BSR-T7/5 cells; format: cell-based; conditions: 36 hours post-transfection; averages of three experiments
Sequence of MeV RdRp (P12576 whole entry): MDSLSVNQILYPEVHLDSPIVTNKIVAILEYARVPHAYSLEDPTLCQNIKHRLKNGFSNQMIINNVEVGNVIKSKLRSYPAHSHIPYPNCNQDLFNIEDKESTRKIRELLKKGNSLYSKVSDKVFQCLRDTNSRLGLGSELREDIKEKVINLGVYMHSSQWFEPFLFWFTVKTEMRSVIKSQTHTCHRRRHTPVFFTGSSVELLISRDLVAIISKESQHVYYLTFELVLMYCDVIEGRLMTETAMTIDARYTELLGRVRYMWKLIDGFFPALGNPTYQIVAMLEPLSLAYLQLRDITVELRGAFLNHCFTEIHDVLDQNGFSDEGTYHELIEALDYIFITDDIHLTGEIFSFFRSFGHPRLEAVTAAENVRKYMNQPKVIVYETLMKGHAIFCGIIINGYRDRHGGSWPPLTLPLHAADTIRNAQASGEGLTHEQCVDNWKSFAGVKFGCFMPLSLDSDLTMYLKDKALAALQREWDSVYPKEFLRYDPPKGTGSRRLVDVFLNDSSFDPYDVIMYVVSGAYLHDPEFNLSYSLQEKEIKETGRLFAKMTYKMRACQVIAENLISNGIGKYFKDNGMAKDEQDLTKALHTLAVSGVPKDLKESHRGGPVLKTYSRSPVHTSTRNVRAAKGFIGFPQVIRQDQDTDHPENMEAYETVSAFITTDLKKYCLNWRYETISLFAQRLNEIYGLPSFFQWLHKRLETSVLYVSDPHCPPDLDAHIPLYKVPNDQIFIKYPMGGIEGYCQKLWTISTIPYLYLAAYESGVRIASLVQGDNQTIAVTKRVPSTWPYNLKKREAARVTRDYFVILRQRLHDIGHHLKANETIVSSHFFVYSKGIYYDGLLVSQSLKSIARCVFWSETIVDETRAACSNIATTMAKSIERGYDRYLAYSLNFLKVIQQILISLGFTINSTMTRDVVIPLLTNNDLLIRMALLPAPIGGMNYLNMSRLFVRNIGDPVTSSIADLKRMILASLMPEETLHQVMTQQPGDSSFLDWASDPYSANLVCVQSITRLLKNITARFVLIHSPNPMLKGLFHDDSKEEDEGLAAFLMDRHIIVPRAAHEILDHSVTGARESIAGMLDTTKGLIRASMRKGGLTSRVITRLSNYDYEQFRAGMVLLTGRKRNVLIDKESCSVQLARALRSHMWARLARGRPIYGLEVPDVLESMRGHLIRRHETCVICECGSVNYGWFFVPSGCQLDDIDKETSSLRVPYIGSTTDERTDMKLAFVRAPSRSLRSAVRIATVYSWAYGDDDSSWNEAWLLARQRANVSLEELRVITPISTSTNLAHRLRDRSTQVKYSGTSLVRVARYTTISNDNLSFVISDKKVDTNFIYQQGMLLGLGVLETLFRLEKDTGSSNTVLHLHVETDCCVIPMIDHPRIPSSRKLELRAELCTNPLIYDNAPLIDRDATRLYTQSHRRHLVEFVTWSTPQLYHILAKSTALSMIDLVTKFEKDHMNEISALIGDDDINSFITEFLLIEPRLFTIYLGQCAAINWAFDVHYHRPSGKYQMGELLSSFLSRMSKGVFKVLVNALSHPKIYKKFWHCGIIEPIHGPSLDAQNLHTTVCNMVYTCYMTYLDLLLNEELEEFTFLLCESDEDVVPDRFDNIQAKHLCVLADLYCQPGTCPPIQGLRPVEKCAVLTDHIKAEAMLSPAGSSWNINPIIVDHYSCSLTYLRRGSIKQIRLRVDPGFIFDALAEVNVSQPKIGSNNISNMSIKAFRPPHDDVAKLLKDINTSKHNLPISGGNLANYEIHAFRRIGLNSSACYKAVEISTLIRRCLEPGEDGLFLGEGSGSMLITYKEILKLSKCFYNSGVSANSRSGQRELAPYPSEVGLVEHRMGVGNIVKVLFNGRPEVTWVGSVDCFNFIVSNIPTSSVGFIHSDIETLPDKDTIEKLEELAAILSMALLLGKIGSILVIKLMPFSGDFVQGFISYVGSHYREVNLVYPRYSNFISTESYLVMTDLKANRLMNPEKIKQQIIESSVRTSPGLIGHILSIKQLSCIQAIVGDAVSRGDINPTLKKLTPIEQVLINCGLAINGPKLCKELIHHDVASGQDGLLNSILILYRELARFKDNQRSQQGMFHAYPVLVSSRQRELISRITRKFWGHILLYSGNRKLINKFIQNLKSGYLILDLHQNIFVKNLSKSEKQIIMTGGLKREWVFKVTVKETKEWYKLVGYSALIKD
Sequence of MeV RdRp (P03422 whole entry, further chain): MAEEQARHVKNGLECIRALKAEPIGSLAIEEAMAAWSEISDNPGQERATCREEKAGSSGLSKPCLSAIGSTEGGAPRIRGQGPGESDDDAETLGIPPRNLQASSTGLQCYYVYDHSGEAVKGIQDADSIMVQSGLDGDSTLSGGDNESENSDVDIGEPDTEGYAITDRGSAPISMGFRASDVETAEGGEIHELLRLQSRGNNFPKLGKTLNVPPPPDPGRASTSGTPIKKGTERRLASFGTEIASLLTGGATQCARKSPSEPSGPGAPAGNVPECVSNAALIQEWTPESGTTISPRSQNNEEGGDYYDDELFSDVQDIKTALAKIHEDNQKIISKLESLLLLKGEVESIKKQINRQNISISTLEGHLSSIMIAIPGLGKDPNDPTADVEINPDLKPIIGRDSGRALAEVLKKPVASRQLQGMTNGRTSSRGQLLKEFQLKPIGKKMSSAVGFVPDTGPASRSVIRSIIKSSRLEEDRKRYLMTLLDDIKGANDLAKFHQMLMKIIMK
Outline: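 BSR-T7/5 cells were transfected with plasmids encoding MeV L, N and P plus a firefly luciferase minigenome reporter, then incubated with a range of test compound concentrations or vehicle. Luciferase activity in cell lysates was read 36 h post-transfection and expressed relative to vehicle-treated samples. Dose-response inhibition curves were generated from the mean of three experiments ± SD.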

Caco-2 = Caco-2 bi-directional permeability assay; format: in vitro ADME

Sequence of hERG channels (Q12809 whole entry): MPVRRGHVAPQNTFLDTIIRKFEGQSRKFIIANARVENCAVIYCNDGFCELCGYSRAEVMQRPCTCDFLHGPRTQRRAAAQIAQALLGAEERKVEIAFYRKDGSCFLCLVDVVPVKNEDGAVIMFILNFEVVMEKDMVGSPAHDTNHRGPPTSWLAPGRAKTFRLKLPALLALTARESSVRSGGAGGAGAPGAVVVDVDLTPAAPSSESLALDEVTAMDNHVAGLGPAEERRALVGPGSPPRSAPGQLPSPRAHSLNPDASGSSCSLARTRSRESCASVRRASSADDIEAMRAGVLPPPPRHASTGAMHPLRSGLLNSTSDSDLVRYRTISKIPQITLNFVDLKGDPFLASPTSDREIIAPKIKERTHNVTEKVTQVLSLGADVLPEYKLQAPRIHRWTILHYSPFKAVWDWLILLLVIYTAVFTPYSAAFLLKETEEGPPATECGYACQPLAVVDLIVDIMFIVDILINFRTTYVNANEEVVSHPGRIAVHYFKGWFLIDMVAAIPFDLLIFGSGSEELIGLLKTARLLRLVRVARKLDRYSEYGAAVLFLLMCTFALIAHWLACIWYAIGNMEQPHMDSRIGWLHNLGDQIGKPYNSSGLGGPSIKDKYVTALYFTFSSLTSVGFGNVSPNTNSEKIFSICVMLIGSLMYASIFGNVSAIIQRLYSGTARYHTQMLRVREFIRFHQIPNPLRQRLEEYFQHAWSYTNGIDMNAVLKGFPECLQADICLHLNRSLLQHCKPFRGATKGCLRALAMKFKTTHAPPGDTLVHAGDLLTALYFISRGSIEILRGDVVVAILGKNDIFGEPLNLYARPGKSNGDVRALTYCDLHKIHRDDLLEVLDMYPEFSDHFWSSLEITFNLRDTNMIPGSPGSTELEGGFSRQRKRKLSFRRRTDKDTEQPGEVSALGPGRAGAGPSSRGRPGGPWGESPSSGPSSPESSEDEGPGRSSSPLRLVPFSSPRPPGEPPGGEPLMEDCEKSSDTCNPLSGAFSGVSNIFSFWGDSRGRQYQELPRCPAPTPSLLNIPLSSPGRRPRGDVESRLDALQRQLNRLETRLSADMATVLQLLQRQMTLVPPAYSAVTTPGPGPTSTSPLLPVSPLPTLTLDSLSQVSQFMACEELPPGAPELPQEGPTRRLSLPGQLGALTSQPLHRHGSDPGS

| SMILES | mutagenicity (Ames) [1] | hERG channel block (hERG channels) | inhibition of viral RdRp activity (relative luciferase activity) (MeV RdRp) | permeability (Caco-2) |
| --- | --- | --- | --- | --- |
| Cn1nc(C(F)(F)F)cc1C(=O)Nc1ccc(S(=O)(=O)N2CCCCC2)cc1 [Compound 2] | non-mutagenic | did not block | dose-dependent inhibition | high permeability |
| Cn1nc(C(F)(F)F)cc1C(=O)Nc1ccc(S(=O)(=O)N2CCCC[C@H]2CCN2CCOCC2)cc1 [Compound 2o, (S)-1-methyl-N-(4-((2-(2-morpholinoethyl)piperidin-1-yl)sulfonyl)phenyl)-3-(trifluoromethyl)-1H-pyrazole-5-carboxamid] |  |  | dose-dependent inhibition | high permeability |
